From ChEMBL document CHEMBL1287802, “Convergent synthesis of fluorescence-labeled probes of Annonaceous acetogenins and visualization of their cell distribution” (Bioorg Med Chem, 2010)
The source made the active and inactive calls. No cut-off for these calls is given here.

What was measured:
[1] = target: ABC-type oligopeptide transporter ABCB9 (Homo sapiens) (UniProt Q9NP78); assay: Effect on human GFP-tagged TAPL-mediated cellular uptake expressed in CHO-K1 cells assessed as localization to endoplasmic reticulum at 10 uM after 5 hrs using ER-Tracker red staining by confocal laser scanning microscopic analysis; type: cell-based
Sequence of ABC-type oligopeptide transporter ABCB9 (Homo sapiens) (Q9NP78 whole entry): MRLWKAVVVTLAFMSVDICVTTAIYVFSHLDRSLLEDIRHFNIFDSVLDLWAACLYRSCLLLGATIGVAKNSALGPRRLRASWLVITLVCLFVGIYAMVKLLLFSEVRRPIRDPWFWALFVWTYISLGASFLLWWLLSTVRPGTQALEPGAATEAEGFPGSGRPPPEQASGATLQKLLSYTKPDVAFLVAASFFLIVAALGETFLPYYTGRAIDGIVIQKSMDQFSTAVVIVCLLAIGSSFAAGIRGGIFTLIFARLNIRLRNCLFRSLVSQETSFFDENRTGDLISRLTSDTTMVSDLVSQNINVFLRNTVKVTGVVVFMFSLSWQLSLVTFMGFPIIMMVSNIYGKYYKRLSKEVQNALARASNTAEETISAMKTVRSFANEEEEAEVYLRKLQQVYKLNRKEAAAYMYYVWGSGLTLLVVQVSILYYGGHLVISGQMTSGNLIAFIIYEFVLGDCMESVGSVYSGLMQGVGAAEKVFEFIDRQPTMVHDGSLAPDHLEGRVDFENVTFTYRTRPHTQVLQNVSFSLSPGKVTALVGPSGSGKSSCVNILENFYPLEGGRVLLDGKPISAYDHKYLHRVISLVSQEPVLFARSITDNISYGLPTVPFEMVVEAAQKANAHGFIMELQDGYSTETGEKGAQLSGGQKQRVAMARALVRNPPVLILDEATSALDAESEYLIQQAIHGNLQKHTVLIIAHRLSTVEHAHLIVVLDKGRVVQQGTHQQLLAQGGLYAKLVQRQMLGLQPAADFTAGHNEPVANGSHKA
Method in brief: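 CHO-K1 cells were cultured two days at 37 °C in Ham's F12 with 7% fetal calf serum. They were loaded with 10 µM dansyl probe in medium for 5 h, washed five times, then stained with ER-Tracker Red. Live confocal imaging used 405 nm excitation for dansyl and 559 nm for the tracker, with overlap of signals assessed. Samples were run in duplicate.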

[2] = Cytotoxicity against CHOK1 cells at 10 uM after 24 hrs; type: cell-based, Cricetulus griseus; conditions: chinese hamster, cho-k1, 24 h
Method in brief: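 CHO-K1 cells were grown two days at 37 °C in Ham's F12 with 7% fetal calf serum in glass-bottomed dishes. They were exposed to 10 µM probe for 5 h, washed, and imaged. Dishes were then incubated a further 24 h. Toxicity was judged by microscopic inspection for desquamated or suspended cells.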

[3] = Growth inhibition of human HBC4 cells after 48 hrs by sulforhodamine B assay; type: functional; conditions: HBC4, 48 h
Method in brief: (§1)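 Tested in the JFCR39 panel of 39 human cancer cell lines. Cells were exposed to compound for 48 h, and growth was measured as the change in total cellular protein by sulforhodamine B colorimetry. GI50 (molar concentration for 50% growth inhibition) was calculated by a previously reported method. Fingerprints were plotted as log differences of each line's GI50 from the panel mean.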

[4] = Growth inhibition of human BSY1 cells after 48 hrs by sulforhodamine B assay; type: functional; conditions: BSY-1, 48 h; method in brief: as §1
[5] = Growth inhibition of human HBC5 cells after 48 hrs by sulforhodamine B assay; type: functional; conditions: HBC5, 48 h; method in brief: as §1
MCF7 = assay: Growth inhibition of human MCF7 cells after 48 hrs by sulforhodamine B assay; type: functional; conditions: MCF7, 48 h; method in brief: as §1
[6] = Growth inhibition of human MDA-MB-23 cells after 48 hrs by sulforhodamine B assay; type: functional; conditions: MDA-MB-23, 48 h, read-out: pGI50 (converted); method in brief: as §1
U-251 = assay: Growth inhibition of human U251 cells after 48 hrs by sulforhodamine B assay; type: functional; conditions: U-251, 48 h; method in brief: as §1
SF-268 = assay: Growth inhibition of human SF268 cells after 48 hrs by sulforhodamine B assay; type: functional; conditions: SF-268, 48 h; method in brief: as §1
SF-295 = assay: Growth inhibition of human SF295 cells after 48 hrs by sulforhodamine B assay; type: functional; conditions: SF-295, 48 h; method in brief: as §1
SF-539 = assay: Growth inhibition of human SF539 cells after 48 hrs by sulforhodamine B assay; type: functional; conditions: SF-539, 48 h; method in brief: as §1
SNB-75 = assay: Growth inhibition of human SNB75 cells after 48 hrs by sulforhodamine B assay; type: functional; conditions: SNB-75, 48 h; method in brief: as §1
SNB-78 = assay: Growth inhibition of human SNB78 cells after 48 hrs by sulforhodamine B assay; type: functional; conditions: SNB-78, 48 h; method in brief: as §1
HCC 2998 = assay: Growth inhibition of human HCC2998 cells after 48 hrs by sulforhodamine B assay; type: functional; conditions: HCC 2998, 48 h, read-out: pGI50 (converted); method in brief: as §1
KM12 = assay: Growth inhibition of human KM12 cells after 48 hrs by sulforhodamine B assay; type: functional; conditions: KM12, 48 h; method in brief: as §1
HT-29 = assay: Growth inhibition of human HT-29 cells after 48 hrs by sulforhodamine B assay; type: functional; conditions: HT-29, 48 h; method in brief: as §1
NCI-H23 = assay: Growth inhibition of human NCI-H23 cells after 48 hrs by sulforhodamine B assay; type: functional; conditions: NCI-H23, 48 h; method in brief: as §1
NCI-H226 = assay: Growth inhibition of human NCI-H226 cells after 48 hrs by sulforhodamine B assay; type: functional; conditions: NCI-H226, 48 h; method in brief: as §1
NCI-H522 = assay: Growth inhibition of human NCI-H522 cells after 48 hrs by sulforhodamine B assay; type: functional; conditions: NCI-H522, 48 h; method in brief: as §1
NCI-H460 = assay: Growth inhibition of human NCI-H460 cells after 48 hrs by sulforhodamine B assay; type: functional; conditions: NCI-H460, 48 h; method in brief: as §1
A549 = assay: Growth inhibition of human A549 cells after 48 hrs by sulforhodamine B assay; type: functional; conditions: A549, 48 h; method in brief: as §1
DMS-273 = assay: Growth inhibition of human DMS273 cells after 48 hrs by sulforhodamine B assay; type: functional; conditions: DMS-273, 48 h; method in brief: as §1
DMS-114 = assay: Growth inhibition of human DMS114 cells after 48 hrs by sulforhodamine B assay; type: functional; conditions: DMS-114, 48 h; method in brief: as §1
LOX IMVI = assay: Growth inhibition of human LOXIMVI cells after 48 hrs by sulforhodamine B assay; type: functional; method in brief: as §1
OVCAR-3 = assay: Growth inhibition of human OVCAR-3 cells after 48 hrs by sulforhodamine B assay; type: functional; conditions: OVCAR-3, 48 h; method in brief: as §1
OVCAR-4 = assay: Growth inhibition of human OVCAR4 cells after 48 hrs by sulforhodamine B assay; type: functional; conditions: OVCAR-4, 48 h; method in brief: as §1
OVCAR-5 = assay: Growth inhibition of human OVCAR5 cells after 48 hrs by sulforhodamine B assay; type: functional; conditions: OVCAR-5, 48 h; method in brief: as §1
OVCAR-8 = assay: Growth inhibition of human OVCAR8 cells after 48 hrs by sulforhodamine B assay; type: functional; conditions: OVCAR-8, 48 h; method in brief: as §1
SK-OV-3 = assay: Growth inhibition of human SKOV3 cells after 48 hrs by sulforhodamine B assay; type: functional; conditions: SK-OV-3, 48 h; method in brief: as §1
[7] = Growth inhibition of human RXF631L cells after 48 hrs by sulforhodamine B assay; type: functional; conditions: RXF 631, 48 h; method in brief: as §1
ACHN = assay: Growth inhibition of human ACHN cells after 48 hrs by sulforhodamine B assay; type: functional; method in brief: as §1
St-4 = assay: Growth inhibition of human St-4 cells after 48 hrs by sulforhodamine B assay; type: functional; conditions: St-4, 48 h; method in brief: as §1
[8] = Growth inhibition of human MKN1 cells after 48 hrs by sulforhodamine B assay; type: functional; conditions: MKN-1, 48 h; method in brief: as §1
MKN-7 = assay: Growth inhibition of human MKN7 cells after 48 hrs by sulforhodamine B assay; type: functional; conditions: MKN-7, 48 h; method in brief: as §1
MKN-28 = assay: Growth inhibition of human MKN28 cells after 48 hrs by sulforhodamine B assay; type: functional; conditions: MKN-28, 48 h; method in brief: as §1
MKN-45 = assay: Growth inhibition of human MKN45 cells after 48 hrs by sulforhodamine B assay; type: functional; conditions: MKN-45, 48 h; method in brief: as §1
MKN-74 = assay: Growth inhibition of human MKN74 cells after 48 hrs by sulforhodamine B assay; type: functional; conditions: MKN-74, 48 h; method in brief: as §1
DU-145 = assay: Growth inhibition of human DU145 cells after 48 hrs by sulforhodamine B assay; type: functional; conditions: DU-145, 48 h, read-out: pGI50 (converted); method in brief: as §1
PC-3 = assay: Growth inhibition of human PC3 cells after 48 hrs by sulforhodamine B assay; type: functional; conditions: PC-3, 48 h; method in brief: as §1
HCT-15 = assay: Growth inhibition of human HCT15 cells after 48 hrs by sulforhodamine B assay; type: functional; conditions: HCT-15, 48 h; method in brief: as §1
HCT-116 = assay: Growth inhibition of human HCT116 cells after 48 hrs by sulforhodamine B assay; type: functional; conditions: HCT-116, 48 h; method in brief: as §1
[9] = target: ABC-type oligopeptide transporter ABCB9 (Homo sapiens) (UniProt Q9NP78); assay: Effect on human GFP-tagged TAPL-mediated cellular uptake expressed in CHO-K1 cells assessed as localization to lysosome at 10 uM after 5 hrs by confocal laser scanning microscopic analysis

C[C@H]1C=C(CCCCCCCCCCCC[C@@H](O)[C@H]2CC[C@H]([C@H](O)CCCCCCCCCNS(=O)(=O)c3cccc4c(N(C)C)cccc34)O2)C(=O)O1
Activity [1]: Active | Activity [2]: Non-toxic | GI50 [3]: > 100 µM | GI50 [4]: > 100 µM | GI50 [5]: > 100 µM | GI50 (MCF7): 6.03 µM | GI50 [6]: > 100 µM | GI50 (U-251): > 100 µM | GI50 (SF-268): > 100 µM | GI50 (SF-295): 0.513 µM | GI50 (SF-539): > 100 µM | GI50 (SNB-75): > 100 µM | GI50 (SNB-78): > 100 µM | GI50 (HCC 2998): > 100 µM | GI50 (KM12): > 100 µM | GI50 (HT-29): > 100 µM | GI50 (NCI-H23): 3.47 µM | GI50 (NCI-H226): 29.5 µM | GI50 (NCI-H522): 4.9 µM | GI50 (NCI-H460): > 100 µM | GI50 (A549): > 100 µM | GI50 (DMS-273): > 100 µM | GI50 (DMS-114): 0.0234 µM | GI50 (LOX IMVI): > 100 µM | GI50 (OVCAR-3): > 100 µM | GI50 (OVCAR-4): > 100 µM | GI50 (OVCAR-5): > 100 µM | GI50 (OVCAR-8): > 100 µM | GI50 (SK-OV-3): > 100 µM | GI50 [7]: > 100 µM | GI50 (ACHN): > 100 µM | GI50 (St-4): > 100 µM | GI50 [8]: > 100 µM | GI50 (MKN-7): 0.0398 µM | GI50 (MKN-28): 0.0692 µM | GI50 (MKN-45): > 100 µM | GI50 (MKN-74): 1.55 µM | GI50 (DU-145): > 100 µM | GI50 (PC-3): 81.3 µM | GI50 (HCT-15): > 100 µM | GI50 (HCT-116): 8.91 µM | Activity [9]: inactive
